In brackets after ≈: the same amount, converted by molar mass. Activity calls are given as the source filed them. The calls are words filed in the database; no cut-off is given here.
What was measured:
Histoplasma capsulatum [1] = experiment: Antifungal activity against Histoplasma capsulatum infected in x-irradiated mouse assessed as prolongation of lifetime at 25 mg/kg, sc bid administered on day 0, 1 and 2 post infection; type: functional; conditions: route subcutaneous
Outline: (§1)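 Mice infected with H. capsulatum were dosed sc at 0 and 4 h postinfection on days 0, 1 and 2, six doses in total. Read-out was % extension of lifetime beyond untreated controls. Amphotericin B, dosed the same way, served as positive control.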

Histoplasma capsulatum [2] = experiment: Antifungal activity against Histoplasma capsulatum infected in x-irradiated mouse assessed as prolongation of lifetime at 50 mg/kg, sc bid administered on day 0, 1 and 2 post infection; type: functional; conditions: route subcutaneous; outline: as §1
Histoplasma capsulatum [3] = experiment: Antifungal activity against Histoplasma capsulatum 26 by agar dilution assay; type: functional
Outline: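 In vitro MIC against H. capsulatum strain 26 by standard agar dilution. Amphotericin B was run as the standard in each test.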

Mus musculus [4] = experiment: Toxicity in ip dosed mouse; type: organism-based; conditions: in vivo
Histoplasma capsulatum [5] = experiment: Antifungal activity against Histoplasma capsulatum infected in x-irradiated mouse assessed as prolongation of lifetime at 13 mg/kg, sc bid administered on day 0, 1 and 2 post infection; type: functional; conditions: route subcutaneous; outline: as §1
Histoplasma capsulatum [6] = experiment: Antifungal activity against Histoplasma capsulatum infected in x-irradiated mouse assessed as prolongation of lifetime at 10 mg/kg, sc bid administered on day 0, 1 and 2 post infection; type: functional; conditions: route subcutaneous; outline: as §1
Histoplasma capsulatum [7] = experiment: Antifungal activity against Histoplasma capsulatum infected in x-irradiated mouse assessed as prolongation of lifetime at 20 mg/kg, sc bid administered on day 0, 1 and 2 post infection; type: functional; conditions: route subcutaneous; outline: as §1
Histoplasma capsulatum [8] = experiment: Antifungal activity against Histoplasma capsulatum infected in x-irradiated mouse assessed as prolongation of lifetime at 40 mg/kg, sc bid administered on day 0, 1 and 2 post infection; type: functional; conditions: route subcutaneous; outline: as §1
Mus musculus [9] = experiment: Toxicity in mouse at 50 mg/kg, sc bid; type: organism-based; design: dose 50 mg/kg, route subcutaneous; conditions: in vivo
Histoplasma capsulatum [10] = experiment: Antifungal activity against Histoplasma capsulatum infected in x-irradiated mouse assessed as prolongation of lifetime at 6 mg/kg, sc bid administered on day 0, 1 and 2 post infection; type: functional; conditions: route subcutaneous; outline: as §1
Candida albicans [11] = experiment: Antifungal activity against Candida albicans infected in mouse; type: functional, organism-based
Candida albicans [12] = experiment: Antifungal activity against Candida albicans by disk-plate assay; type: functional, organism-based

SMILES	Activity (Histoplasma capsulatum [1])	Activity (Histoplasma capsulatum [2])	MIC (Histoplasma capsulatum [3])	Activity (Mus musculus [4])	Activity (Histoplasma capsulatum [5])	other results
C[C@@H]1[C@H](O)[C@@H](C)/C=C/C=C/C=C/C=C/C=C/C=C/C=C/[C@H](O[C@@H]2O[C@H](C)[C@@H](O)[C@H](N)[C@@H]2O)C[C@@H]2O[C@](O)(C[C@@H](O)C[C@@H](O)[C@H](O)CC[C@@H](O)C[C@@H](O)CC(=O)O[C@H]1C)C[C@H](O)[C@H]2C(=O)O [AMPHOTERICIN B]	58%	70%	0.0625 µg/mL (≈ 0.0676 µM)	–	–	–
CN(C)C(=S)SSc1ccccc1C(=O)O	–	–	< 1 µg/mL	0.1 g/kg	–	–
Cc1ccc(SSCC(=O)O)cc1	-6%	0%	20 µg/mL (≈ 93.3 µM)	–	17%	–
Cc1ccc(SSC(=S)N2CCOCC2)cc1	0%	9%	40 µg/mL (≈ 140 µM)	–	5%	–
Cc1ccc(SSCCCCS(=O)[O-])cc1.[Na+]	-6%	-21%	20 µg/mL	–	15%	–
S=C1SSCCN1CCCCC1CCCCC1	–	–	10 µg/mL (≈ 34.5 µM)	0.1 g/kg	–	–
O=C(O)c1ccccc1SSC(=S)N1CCOCC1	-5%	-7%	> 10 µg/mL	0.1 g/kg	-2%	–
CC(C)(C)SSC(=S)N1CCOCC1	–	–	> 40 µg/mL	–	–	Activity (Histoplasma capsulatum [6]): -4%; Activity (Histoplasma capsulatum [7]): 5%; Activity (Histoplasma capsulatum [8]): 11%
Cc1ccc(SSCCN)cc1.Cl	0%	9%	> 20 µg/mL	–	4%	–
CCCCCCCCCCN1CCSSC1=S	–	–	> 10 µg/mL	0.1 g/kg	–	–
S=C(SSC(=S)N1CCOCC1)N1CCOCC1	5%	–	40 µg/mL (≈ 123 µM)	–	5%	Activity (Mus musculus [9]): Toxic; Activity (Histoplasma capsulatum [10]): 5%
COc1ccc(CSSCCCCS(=O)[O-])cc1.[Na+]	-19%	9%	20 µg/mL	–	-2%	–
CCSSC(=S)N1CCOCC1	5%	–	10 µg/mL (≈ 44.8 µM)	–	5%	Activity (Mus musculus [9]): Toxic; Activity (Histoplasma capsulatum [10]): 5%
COc1ccc(C(=S)SSc2ccc(C)cc2)cc1	7%	-2%	20 µg/mL (≈ 65.3 µM)	–	2%	–
S=C(SSc1ccccc1)N1CCOCC1	9%	–	40 µg/mL (≈ 147 µM)	–	11%	Activity (Mus musculus [9]): Toxic; Activity (Histoplasma capsulatum [10]): 5%
CN(C)C(=S)SSc1ccc(Cl)cc1	13%	11%	5 µg/mL (≈ 19 µM)	1 g/kg	-14%	Activity (Candida albicans [11]): inactive; Activity (Candida albicans [12]): Active
